The test system of data set [1] is primary CD34+ normal human blood stem cells. The experiment in a line: MTT cytotoxicity selectivity, normal blood stem cells versus AML cells. To be noted: CD34+ normal human blood stem cells vs MA9.3RAS. The class given is cell-based. In short, it runs like this: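 Both cell types get the same MTT assay. AML cells are cultured in IMDM with 20% bovine calf serum; UCB cells in the same medium plus SCF, IL-3, IL-6, Flt-3L and TPO. Cells are seeded at 4 × 10^4/well, held overnight at 37°C, then exposed 48 h to freshly dissolved test compound. Medium is replaced with MTT for 4 h, then DMSO, OD 575 nm. IC50 comes from a four-parameter sigmoid fit (triplicates, repeated twice), and the ratio is normal IC50 over AML IC50.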

Data set [2] can be described thus: Oxidation of 14 to 14-ox/14-red by HPLC. The class given is physicochemical. In short, it runs like this:
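Oxidation of the test compound to its bicyclic oxidised/reduced products was followed by reverse-phase C-18 HPLC. Under normal atmosphere the reaction was fitted as pseudo-zero-order to give t1/2. Activation used one molar equivalent of hydrogen peroxide, and rate enhancement was estimated from a lower-limit t1/2 against the atmosphere-only reaction.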

A short description of data set [3]: Oxidation kinetics of 1 into 2 by HPLC. The class given is physicochemical. In short, it runs like this: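 In PBS, alone or with 10 mM H2O2 (a tenfold excess), the test compound's conversion to its oxidised product was followed by reverse-phase HPLC on a C-18 column (Synergi Hydro-RP, 4 μm, 80 Å, 150 × 4.6 mm), and a conversion rate was derived. N-acetylcysteine was then added in limiting amount to mimic cellular thiol addition; the adduct was confirmed by FTMS.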

Experimental findings from article PMC4292800 (Bioorganic & medicinal chemistry, 2014) are described below.

For `O=C(COc1ccccc1)Nc1cc(O)ccc1O` [Compound 10, N-(2,5-dihydroxyphenyl)-2-phenoxyacetamide], the “selectivity factor (ratio of IC50 of normal cells over IC50 of AML cells)” value in data set [1] is listed as “limited selectivity”.

Turning to `O=C(CNC1CCCCC1)Nc1cc(O)ccc1O` [Compound 14, 2-(cyclohexylamino)-N-(2,5-dihydroxyphenyl)acetamide], the “time for conversion of all 14” value in data set [2] (hydrogen peroxide (Figure 3C legend)) was “less than 0.1 hrs”. The “activation by hydrogen peroxide” value in data set [2] (rate enhancement with hydrogen peroxide vs atmosphere) is given as “more than 150 fold”. Besides, in data set [2] (under argon atmosphere, two hours), the “conversion of 14 to its oxidation product” value is 4±3%.

As to `CN(CC(=O)Nc1cc(O)ccc1O)c1ccccc1` [Compound 1, N-(2,5-dihydroxyphenyl)-2-(methyl(phenyl)amino) acetamide], the “rate of conversion of 1 to 2” value in data set [3] (PBS, absence of exogenous oxidant) came to 0.011 ± 0.002 min^−; in data set [3] (presence of 10 mM H2O2, a tenfold excess), 0.6 ± 0.1 min^−. Further, in data set [3] (PBS, no exogenous oxidant, in one hour), the “conversion of 1 to 2” value was “approximately 50%”. The “rate of conversion of 1 into 2” value in data set [3] (with hydrogen peroxide (Figure 2D legend)) is 0.6 min⁻¹.

Turning to `O=C(CSc1ccccc1)Nc1cc(O)ccc1O` [Compound 11, N-(2,5-dihydroxyphenyl)-2-(phenylthio)acetamide], the “selectivity factor (ratio of IC50 of normal cells over IC50 of AML cells)” value in data set [1] was “limited selectivity”.
